Reference: ChEMBL document CHEMBL1154419, “Pharmacodynamic effects of telavancin against methicillin-resistant and methicillin-susceptible Staphylococcus aureus strains in the presence of human albumin or serum and in an in vitro kinetic model” (Antimicrob Agents Chemother, 2007)
In brackets after ≈: the same amount, converted by molar mass. Activity calls are given as the source filed them. The calls are words filed in the database; no cut-off is given here.

What was measured:
Staphylococcus aureus [1] = assay: Antibacterial activity against methicillin-resistant Staphylococcus aureus ATCC 33591 assessed as change in bacterial burden at 20 mg/liter after 4 hrs; assay type: functional
Summary of the method: (§1)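 In vitro kinetic model: spinner flask with 0.45-μm filter and prefilter, stirred, M-H broth at 37°C, starting inoculum approx. 5 × 10⁵ CFU/ml. Single initial drug dose of 1.0 to 40 mg/liter, with flow set to give a half-life of approx. 8 h. Viable counts at 0, 2, 4, 6, 8, 12 and 24 h. Duplicate runs per strain and concentration.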

Staphylococcus aureus [2] = assay: Antibacterial activity against methicillin-resistant Staphylococcus aureus ATCC 33591 assessed as change in bacterial burden at 5 mg/liter after 8 hrs; assay type: functional; summary of the method: as §1
Staphylococcus aureus [3] = assay: Antibacterial activity against methicillin-resistant Staphylococcus aureus ATCC 33591 assessed as bacterial regrowth at 0.5 times MIC after 24 hrs in presence of human albumin; assay type: functional, organism-based
Summary of the method: (§2)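 Static time-kill in M-H broth, in M-H broth with 40 g/liter fatty-acid-free purified human albumin, or in M-H broth with inactivated 50% human serum. Inoculum approx. 5 × 10⁵ CFU/ml, drug at 0.5, 1, 2.5, 5, 10, 25 and 50× MIC, 37°C. Samples at 0, 3, 6, 12 and 24 h plated on blood agar, counted after 24 h. Detection limit 5 × 10¹ CFU/ml. Run in duplicate.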

Staphylococcus aureus [4] = assay: Antibacterial activity against methicillin-susceptible Staphylococcus aureus ATCC 13709 assessed as bacterial regrowth at 5 mg/liter Cmax; assay type: functional, organism-based
Staphylococcus aureus [5] = assay: Antibacterial activity against methicillin-susceptible Staphylococcus aureus ATCC 13709 assessed as change in bacterial burden at 1 mg/liter after 2 hrs; assay type: functional
Staphylococcus aureus [6] = assay: Antibacterial activity against methicillin-susceptible Staphylococcus aureus ATCC 13709 assessed as change in bacterial burden at 2.5 mg/liter after 8 hrs; assay type: functional
Staphylococcus aureus [7] = assay: Antibacterial activity against methicillin-resistant Staphylococcus aureus COL infected New Zealand white rabbit endocarditis model assessed as reduction in mean aortic vegetation titer at 30 mg/kg, iv twice daily after 4 days; assay type: functional, Aorta
Staphylococcus aureus [8] = assay: Antibacterial activity against methicillin-resistant Staphylococcus aureus ATCC 33591 assessed as change in bacterial burden at 20 mg/liter after 2 hrs; assay type: functional; summary of the method: as §1
Staphylococcus aureus [9] = assay: Antibacterial activity against methicillin-susceptible Staphylococcus aureus ATCC 13709 assessed as change in bacterial burden at 10 mg/liter after 4 hrs; assay type: functional
Staphylococcus aureus [10] = assay: Antibacterial activity against methicillin-susceptible Staphylococcus aureus ATCC 13709 assessed as change in bacterial burden at 20 mg/liter after 8 hrs; assay type: functional; summary of the method: as §1
[11] = Half life in in vitro kinetic model containing Mueller-Hinton broth and bacteria; assay type: physicochemical; conditions: in vitro kinetic model with bacteria
Summary of the method: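 Drug levels in kinetic-model samples measured by agar-well diffusion bioassay with Bacillus stearothermophilus ATCC 3032: 24 h prediffusion at 22°C, then overnight at 55°C; samples and standards in triplicate; detection limit 1 mg/liter.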

Staphylococcus aureus [12] = assay: Antibacterial activity against methicillin-resistant Staphylococcus aureus ATCC 33591 assessed as bacterial killing at 10 times MIC after 24 hrs in PBS-nutrient depleted medium; assay type: functional, organism-based
Summary of the method: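 Strain diluted in M-H broth to approx. 10⁵ CFU/ml and grown 6 h into log phase, then split. Broth tubes got drug at 10× MIC directly. PBS tubes were transferred to PBS and held 3 h more, then dosed at 10× MIC. Growth controls were run in each medium. Viable counts at 0, 3, 6, 9, 12 and 24 h. Run in duplicate.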

[13] = Cmax in human at 10 mg/kg once daily; assay type: ADME, organism-based; set-up: dose 10 mg/kg; conditions: in vivo
Staphylococcus aureus [14] = assay: Antibacterial activity against methicillin-susceptible Staphylococcus aureus ATCC 13709 assessed as change in bacterial burden at 40 mg/liter after 8 hrs; assay type: functional
Staphylococcus aureus [15] = assay: Antibacterial activity against methicillin-susceptible Staphylococcus aureus ATCC 13709 assessed as change in bacterial burden at 10 mg/liter after 12 hrs; assay type: functional
Staphylococcus aureus [16] = assay: Antibacterial activity against methicillin-susceptible Staphylococcus aureus ATCC 13709 assessed as change in bacterial burden at 5 mg/liter after 4 hrs; assay type: functional
Staphylococcus aureus [17] = assay: Antibacterial activity against methicillin-susceptible Staphylococcus aureus ATCC 13709 assessed as change in bacterial burden at 2.5 mg/liter after 4 hrs; assay type: functional
Staphylococcus aureus [18] = assay: Antibacterial activity against methicillin-resistant Staphylococcus aureus ATCC 33591 assessed as change in bacterial burden at 2.5 mg/liter after 12 hrs; assay type: functional; summary of the method: as §1
Staphylococcus aureus [19] = assay: Antibacterial activity against methicillin-susceptible Staphylococcus aureus ATCC 13709 assessed as bacterial regrowth at 0.25 times MIC; assay type: functional, organism-based
Summary of the method: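 Static time-kill in cation-supplemented M-H broth, inoculum ~5 × 10⁵ CFU/ml, 37°C; samples at 0, 3, 6, 12 and 24 h plated on blood agar for viable counts (detection limit 5 × 10¹ CFU/ml); duplicate runs.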

Staphylococcus aureus [20] = assay: Antibacterial activity against methicillin-resistant Staphylococcus aureus ATCC 33591 assessed as change in bacterial burden at 2.5 mg/liter after 4 hrs; assay type: functional; summary of the method: as §1
Staphylococcus aureus [21] = assay: Antibacterial activity against methicillin-resistant Staphylococcus aureus ATCC 33591 assessed as bacterial killing at 50 times MIC after 24 hrs; assay type: functional, organism-based; summary of the method: as §2
Staphylococcus aureus [22] = assay: Antibacterial activity against methicillin-resistant Staphylococcus aureus ATCC 33591 assessed as change in bacterial burden at 5 mg/liter after 12 hrs; assay type: functional; summary of the method: as §1
Staphylococcus aureus [23] = assay: Antibacterial activity against methicillin-resistant Staphylococcus aureus ATCC 33591 assessed as change in bacterial burden at 2.5 mg/liter after 8 hrs; assay type: functional; summary of the method: as §1
Staphylococcus aureus [24] = assay: Antibacterial activity against methicillin-resistant Staphylococcus aureus ATCC 33591 after 18 to 24 hrs by macrodilution technique; assay type: functional
Summary of the method: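 Broth macrodilution per CLSI, run in triplicate on separate occasions. Twofold serial drug dilutions in broth, inoculum approx. 5 × 10⁵ CFU/ml, 37°C for 18 to 24 h. MIC taken as the lowest concentration with no visible growth.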

Staphylococcus aureus [25] = assay: Antibacterial activity against methicillin-susceptible Staphylococcus aureus ATCC 13709 assessed as change in bacterial burden at 20 mg/liter after 24 hrs; assay type: functional
Staphylococcus aureus [26] = assay: Antibacterial activity against methicillin-susceptible Staphylococcus aureus ATCC 13709 assessed as change in bacterial burden at 40 mg/liter after 24 hrs; assay type: functional
Staphylococcus aureus [27] = assay: Antibacterial activity against methicillin-susceptible Staphylococcus aureus ATCC 13709 assessed as bacterial killing at 10 times MIC after 6 hrs in PBS-nutrient depleted medium; assay type: functional, organism-based
Staphylococcus aureus [28] = assay: Antibacterial activity against methicillin-resistant Staphylococcus aureus ATCC 33591 assessed as change in bacterial burden at 40 mg/liter after 4 hrs; assay type: functional; summary of the method: as §1
[29] = Ratio of AUC in in vitro kinetic model containing Mueller-Hinton broth and methicillin-susceptible Staphylococcus aureus ATCC 13709 to MIC for methicillin-susceptible Staphylococcus aureus ATCC 13709 in bacterial killing stage; assay type: functional
Staphylococcus aureus [30] = assay: Antibacterial activity against methicillin-resistant Staphylococcus aureus ATCC 33591 assessed as change in bacterial burden at 5 mg/liter after 2 hrs; assay type: functional; summary of the method: as §1
Staphylococcus aureus [31] = assay: Antibacterial activity against methicillin-susceptible Staphylococcus aureus ATCC 13709 assessed as change in bacterial burden at 10 mg/liter after 8 hrs; assay type: functional
Staphylococcus aureus [32] = assay: Antibacterial activity against methicillin-susceptible Staphylococcus aureus ATCC 13709 assessed as change in bacterial burden at 20 mg/liter after 6 hrs; assay type: functional; summary of the method: as §1

CCCCCCCCCCNCCN[C@@]1(C)C[C@H](O[C@H]2[C@H](Oc3c4cc5cc3Oc3ccc(cc3Cl)[C@@H](O)[C@@H](NC(=O)[C@@H](CC(C)C)NC)C(=O)N[C@@H](CC(N)=O)C(=O)N[C@H]5C(=O)N[C@H]3C(=O)N[C@H](C(=O)N[C@H](C(=O)O)c5cc(O)c(CNCP(=O)(O)O)c(O)c5-c5cc3ccc5O)[C@H](O)c3ccc(c(Cl)c3)O4)O[C@H](CO)[C@@H](O)[C@@H]2O)O[C@@H](C)[C@H]1O [TELAVANCIN]
deltalog10CFU/ml (Staphylococcus aureus [1]): -2.1
deltalog10CFU/ml (Staphylococcus aureus [2]): -3.6
Activity (Staphylococcus aureus [3]): Active
Activity (Staphylococcus aureus [4]): Active
deltalog10CFU/ml (Staphylococcus aureus [5]): -0.8
deltalog10CFU/ml (Staphylococcus aureus [6]): -3.4
log10CFU/g (Staphylococcus aureus [7]): 4.7
deltalog10CFU/ml (Staphylococcus aureus [8]): -1
deltalog10CFU/ml (Staphylococcus aureus [9]): -2.4
deltalog10CFU/ml (Staphylococcus aureus [10]): -4.6
half-life [11]: 8 h
Activity (Staphylococcus aureus [12]): Active
Cmax [13]: 5200 ng/mL
deltalog10CFU/ml (Staphylococcus aureus [14]): -4.7
deltalog10CFU/ml (Staphylococcus aureus [15]): -4.5
deltalog10CFU/ml (Staphylococcus aureus [16]): -2.3
deltalog10CFU/ml (Staphylococcus aureus [17]): -1.6
deltalog10CFU/ml (Staphylococcus aureus [18]): -4.2
Activity (Staphylococcus aureus [19]): Active
deltalog10CFU/ml (Staphylococcus aureus [20]): -1.7
Activity (Staphylococcus aureus [21]): Active
deltalog10CFU/ml (Staphylococcus aureus [22]): -4.2
deltalog10CFU/ml (Staphylococcus aureus [23]): -3.2
MIC (Staphylococcus aureus [24]): 1 µg/mL (≈ 0.57 µM)
deltalog10CFU/ml (Staphylococcus aureus [25]): -4.6
deltalog10CFU/ml (Staphylococcus aureus [26]): -4.7
Activity (Staphylococcus aureus [27]): Active
deltalog10CFU/ml (Staphylococcus aureus [28]): -2.7
RatioAUC/MIC [29]: 404
deltalog10CFU/ml (Staphylococcus aureus [30]): -0.9
deltalog10CFU/ml (Staphylococcus aureus [31]): -4.3
deltalog10CFU/ml (Staphylococcus aureus [32]): -3.9
